Laboratory results published in ChEMBL document CHEMBL5576109, “Hydantoin derivative dimers as broad-spectrum antimicrobial agents against ESKAPE pathogens with enhanced killing rate and stability” (RSC Med Chem, 2024).
In brackets after ≈: the same amount, converted by molar mass.

Legend:
Staphylococcus aureus [1] = assay: Antibacterial activity against Staphylococcus aureus ATCC 29213 assessed as reduction bacterial growth after 16 hrs by TECAN SPARK microplate reader analysis; assay type: functional
Method in brief: (§1)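 Single colony grown overnight in 4 mL TSB at 37 °C, diluted 100-fold and grown to mid-log phase. Compounds 2-fold serially diluted in TSB and mixed 1:1 with bacteria in TSB (1 × 10^6 CFU/mL). Incubated 16 h at 37 °C, then A600 read. MIC taken as the lowest concentration giving complete growth inhibition.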

Pseudomonas aeruginosa = assay: Antibacterial activity against Pseudomonas aeruginosa CMCC 10104 assessed as reduction bacterial growth after 16 hrs by TECAN SPARK microplate reader analysis; assay type: functional; method in brief: as §1
Staphylococcus aureus [2] = assay: Antibacterial activity against methicillin-resistant Staphylococcus aureus ATCC 43300 assessed as reduction bacterial growth after 16 hrs by TECAN SPARK microplate reader analysis; assay type: functional
Method in brief: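 Broth microdilution in TSB: single colony grown overnight at 37 °C, diluted 100-fold and grown to mid-log phase. 2-fold serial compound dilutions mixed 1:1 with bacteria at 1 × 10^6 CFU/mL, incubated 16 h at 37 °C, absorbance read at 600 nm. MIC taken as lowest concentration giving complete growth inhibition.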

Enterococcus faecalis = assay: Antibacterial activity against Enterococcus faecalis ATCC 29212 assessed as reduction bacterial growth after 16 hrs by TECAN SPARK microplate reader analysis; assay type: functional; method in brief: as §1
Bacillus subtilis = assay: Antibacterial activity against Bacillus subtilis ATCC 6633 assessed as reduction bacterial growth after 16 hrs by TECAN SPARK microplate reader analysis; assay type: functional; method in brief: as §1
Klebsiella pneumoniae = assay: Antibacterial activity against Klebsiella pneumoniae ATCC 10031 assessed as reduction bacterial growth after 16 hrs by TECAN SPARK microplate reader analysis; assay type: functional; method in brief: as §1
Escherichia coli = assay: Antibacterial activity against Escherichia coli ATCC 25922 assessed as reduction bacterial growth after 16 hrs by TECAN SPARK microplate reader analysis; assay type: functional; method in brief: as §1
Acinetobacter baumannii = assay: Antibacterial activity against Acinetobacter baumannii ATCC 19606 assessed as reduction bacterial growth after 16 hrs by TECAN SPARK microplate reader analysis; assay type: functional; method in brief: as §1
[3] = Hemolytic activity in mouse red blood cells assessed as hemolysis incubated for 1 hr by TECAN SPARK microplate reader analysis; assay type: toxicity, cell-based, Erythrocyte; settings: red blood cells (erythrocytes)
Method in brief: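 Mouse RBCs washed three times in 1× PBS by centrifugation (3500 rpm, 10 min) and made up as a 5% v/v suspension. Incubated with 2-fold serially diluted compound in PBS for 1 h at 37 °C, then centrifuged. Supernatant diluted in PBS and A540 read. % hemolysis calculated relative to 1% Triton X-100 (100%) and PBS (0%).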

| Compound | MIC (Staphylococcus aureus [1]) | MIC (Pseudomonas aeruginosa) | MIC (Staphylococcus aureus [2]) | MIC (Enterococcus faecalis) | MIC (Bacillus subtilis) | MIC (Klebsiella pneumoniae) | MIC (Escherichia coli) | MIC (Acinetobacter baumannii) | HC50 at 1 h [3] |
| --- | --- | --- | --- | --- | --- | --- | --- | --- | --- |
| CCCCN1C(=O)[C@H](CCCCN)N(Cc2ccc(-c3ccc(CN4C(=O)N(CCCC)C(=O)[C@@H]4CCCCN)cc3)cc2)C1=O | 62.5 µg/mL (≈ 98.8 µM) | 125 µg/mL (≈ 198 µM) | 125 µg/mL (≈ 198 µM) | 250 µg/mL (≈ 395 µM) | 15.6 µg/mL (≈ 24.7 µM) | 15.6 µg/mL (≈ 24.7 µM) | 125 µg/mL (≈ 198 µM) | 62.5 µg/mL (≈ 98.8 µM) |  |
| CN(C)[C@@H]1C(O)=C(C(N)=O)C(=O)[C@@]2(O)C(O)=C3C(=O)c4c(O)cccc4[C@@](C)(O)[C@H]3C[C@@H]12 [TETRACYCLINE] | 0.98 µg/mL (≈ 2.21 µM) |  |  |  |  |  | 7.81 µg/mL (≈ 17.6 µM) |  |  |
| CCCCCCN1C(=O)[C@H](CCCCN)N(Cc2ccc(/C=C/c3ccc(CN4C(=O)N(CCCCCC)C(=O)[C@@H]4CCCCN)cc3)cc2)C1=O | 3.91 µg/mL (≈ 5.47 µM) | 15.6 µg/mL (≈ 21.8 µM) | 31.2 µg/mL (≈ 43.7 µM) | 7.81 µg/mL (≈ 10.9 µM) | 7.81 µg/mL (≈ 10.9 µM) | 3.91 µg/mL (≈ 5.47 µM) | 31.2 µg/mL (≈ 43.7 µM) | 15.6 µg/mL (≈ 21.8 µM) | 43.5 µg/mL |
| CC1(C)S[C@@H]2[C@H](NC(=O)Cc3ccccc3)C(=O)N2[C@H]1C(=O)O [PENICILLIN G] | 0.98 µg/mL (≈ 2.93 µM) |  |  |  |  |  | 250 µg/mL (≈ 748 µM) |  |  |
| O=C(O)c1cn(C2CC2)c2cc(N3CCNCC3)c(F)cc2c1=O [CIPROFLOXACIN] | 0.39 µg/mL (≈ 1.18 µM) |  |  |  |  |  |  |  |  |
| CCCCCCN1C(=O)[C@H](CCCCNC(=N)N)N(Cc2ccc3cc(CN4C(=O)N(CCCCCC)C(=O)[C@@H]4CCCCNC(=N)N)ccc3c2)C1=O | 3.91 µg/mL (≈ 5.23 µM) | 15.6 µg/mL (≈ 20.9 µM) | 15.6 µg/mL (≈ 20.9 µM) | 3.91 µg/mL (≈ 5.23 µM) | 3.91 µg/mL (≈ 5.23 µM) | 7.81 µg/mL (≈ 10.5 µM) | 15.6 µg/mL (≈ 20.9 µM) | 31.2 µg/mL (≈ 41.8 µM) | 117 µg/mL |
| COc1cccc(OC)c1C(=O)N[C@@H]1C(=O)N2[C@@H]1SC(C)(C)[C@@H]2C(=O)O [METHICILLIN] |  |  | 250 µg/mL (≈ 657 µM) |  |  |  |  |  |  |
| COLISTIN | 250 µg/mL |  |  |  |  |  | 3.91 µg/mL |  |  |
| CCCCCCN1C(=O)[C@H](CCCCN)N(Cc2ccc(CCc3ccc(CN4C(=O)N(CCCCCC)C(=O)[C@@H]4CCCCN)cc3)cc2)C1=O | 1.95 µg/mL (≈ 2.72 µM) | 125 µg/mL (≈ 174 µM) | 15.6 µg/mL (≈ 21.8 µM) | 7.81 µg/mL (≈ 10.9 µM) | 7.81 µg/mL (≈ 10.9 µM) | 3.91 µg/mL (≈ 5.45 µM) | 3.91 µg/mL (≈ 5.45 µM) | 3.91 µg/mL (≈ 5.45 µM) | 20.9 µg/mL |
| CO[C@H]1/C=C/O[C@@]2(C)Oc3c(C)c(O)c4c(O)c(c(/C=N/N5CCN(C)CC5)c(O)c4c3C2=O)NC(=O)/C(C)=C\C=C\[C@H](C)[C@H](O)[C@@H](C)[C@@H](O)[C@@H](C)[C@H](OC(C)=O)[C@@H]1C [RIFAMPIN] | 0.12 µg/mL (≈ 0.146 µM) |  |  |  |  |  | 7.81 µg/mL (≈ 9.49 µM) |  |  |
| CCCCCCN1C(=O)[C@H](CCCCN)N(Cc2ccc(-c3ccc(CN4C(=O)N(CCCCCC)C(=O)[C@@H]4CCCCN)cc3)cc2)C1=O | 1.95 µg/mL (≈ 2.83 µM) | 15.6 µg/mL (≈ 22.7 µM) | 7.81 µg/mL (≈ 11.3 µM) | 7.81 µg/mL (≈ 11.3 µM) | 1.95 µg/mL (≈ 2.83 µM) | 1.95 µg/mL (≈ 2.83 µM) | 1.95 µg/mL (≈ 2.83 µM) | 3.91 µg/mL (≈ 5.68 µM) | 32.8 µg/mL |
| CCCCCCN1C(=O)[C@H](CCCCN)N(Cc2ccc(CN3C(=O)N(CCCCCC)C(=O)[C@@H]3CCCCN)cc2)C1=O | 31.2 µg/mL (≈ 51 µM) | 62.5 µg/mL (≈ 102 µM) | 250 µg/mL (≈ 408 µM) | 125 µg/mL (≈ 204 µM) | 3.91 µg/mL (≈ 6.38 µM) | 62.5 µg/mL (≈ 102 µM) | 250 µg/mL (≈ 408 µM) | 250 µg/mL (≈ 408 µM) |  |
| CCCCCCN1C(=O)[C@H](CCCCN)N(Cc2ccc(CN3C(=O)N(CCCCCC)C(=O)[C@@H]3CCCCN)c3ccccc23)C1=O | 15.6 µg/mL (≈ 23.6 µM) | 62.5 µg/mL (≈ 94.3 µM) | 125 µg/mL (≈ 189 µM) | 62.5 µg/mL (≈ 94.3 µM) | 15.6 µg/mL (≈ 23.6 µM) | 31.2 µg/mL (≈ 47.1 µM) | 125 µg/mL (≈ 189 µM) | 125 µg/mL (≈ 189 µM) |  |
| CCCCCCCCN1C(=O)[C@H](CCCCN)N(Cc2ccc(-c3ccc(CN4C(=O)N(CCCCCCCC)C(=O)[C@@H]4CCCCN)cc3)cc2)C1=O | 31.2 µg/mL (≈ 41.9 µM) | 250 µg/mL (≈ 336 µM) | 250 µg/mL (≈ 336 µM) | 31.2 µg/mL (≈ 41.9 µM) | 15.6 µg/mL (≈ 21 µM) | 62.5 µg/mL (≈ 83.9 µM) | 250 µg/mL (≈ 336 µM) | 62.5 µg/mL (≈ 83.9 µM) |  |
| CC1(C)S[C@@H]2[C@H](NC(=O)[C@H](N)c3ccccc3)C(=O)N2[C@H]1C(=O)O [AMPICILLIN] | 0.98 µg/mL (≈ 2.8 µM) |  |  |  |  |  | 250 µg/mL (≈ 715 µM) |  |  |
| CCCCCCCN1C(=O)[C@H](CCCCN)N(Cc2ccc(-c3ccc(CN4C(=O)N(CCCCCCC)C(=O)[C@@H]4CCCCN)cc3)cc2)C1=O | 3.91 µg/mL (≈ 5.45 µM) | 15.6 µg/mL (≈ 21.8 µM) | 62.5 µg/mL (≈ 87.2 µM) | 7.81 µg/mL (≈ 10.9 µM) | 3.91 µg/mL (≈ 5.45 µM) | 7.81 µg/mL (≈ 10.9 µM) | 7.81 µg/mL (≈ 10.9 µM) | 7.81 µg/mL (≈ 10.9 µM) | 156 µg/mL |
| CCCCCCN1C(=O)[C@H](CCCCN)N(Cc2cccc(CN3C(=O)N(CCCCCC)C(=O)[C@@H]3CCCCN)c2)C1=O | 31.2 µg/mL (≈ 51 µM) | 31.2 µg/mL (≈ 51 µM) | 250 µg/mL (≈ 408 µM) | 62.5 µg/mL (≈ 102 µM) | 7.81 µg/mL (≈ 12.7 µM) | 62.5 µg/mL (≈ 102 µM) | 250 µg/mL (≈ 408 µM) | 125 µg/mL (≈ 204 µM) |  |
| CCCCCCN1C(=O)[C@H](CCCCN)N(Cc2cccc(-c3cccc(CN4C(=O)N(CCCCCC)C(=O)[C@@H]4CCCCN)c3)c2)C1=O | 3.91 µg/mL (≈ 5.68 µM) | 15.6 µg/mL (≈ 22.7 µM) | 7.81 µg/mL (≈ 11.3 µM) | 15.6 µg/mL (≈ 22.7 µM) | 7.81 µg/mL (≈ 11.3 µM) | 7.81 µg/mL (≈ 11.3 µM) | 3.91 µg/mL (≈ 5.68 µM) | 7.81 µg/mL (≈ 11.3 µM) | 38 µg/mL |
| CN[C@H](CC(C)C)C(=O)N[C@H]1C(=O)N[C@@H](CC(N)=O)C(=O)N[C@H]2C(=O)N[C@H]3C(=O)N[C@H](C(=O)N[C@H](C(=O)O)c4cc(O)cc(O)c4-c4cc3ccc4O)[C@H](O)c3ccc(c(Cl)c3)Oc3cc2cc(c3O[C@@H]2O[C@H](CO)[C@@H](O)[C@H](O)[C@H]2O[C@H]2C[C@](C)(N)[C@H](O)[C@H](C)O2)Oc2ccc(cc2Cl)[C@H]1O [VANCOMYCIN] | 1.95 µg/mL (≈ 1.35 µM) |  |  |  |  |  | 125 µg/mL (≈ 86.3 µM) |  |  |
| CCCCCN1C(=O)[C@H](CCCCN)N(Cc2ccc(-c3ccc(CN4C(=O)N(CCCCC)C(=O)[C@@H]4CCCCN)cc3)cc2)C1=O | 7.81 µg/mL (≈ 11.8 µM) | 62.5 µg/mL (≈ 94.6 µM) | 15.6 µg/mL (≈ 23.6 µM) | 31.2 µg/mL (≈ 47.3 µM) | 7.81 µg/mL (≈ 11.8 µM) | 62.5 µg/mL (≈ 94.6 µM) | 7.81 µg/mL (≈ 11.8 µM) | 15.6 µg/mL (≈ 23.6 µM) | 135 µg/mL |
| CCCCCCN1C(=O)[C@H](CCCCN)N(Cc2ccc3cc(CN4C(=O)N(CCCCCC)C(=O)[C@@H]4CCCCN)ccc3c2)C1=O | 3.91 µg/mL (≈ 5.9 µM) | 15.6 µg/mL (≈ 23.6 µM) | 15.6 µg/mL (≈ 23.6 µM) | 31.2 µg/mL (≈ 47.1 µM) | 7.81 µg/mL (≈ 11.8 µM) | 1.95 µg/mL (≈ 2.94 µM) | 15.6 µg/mL (≈ 23.6 µM) | 31.2 µg/mL (≈ 47.1 µM) | 59.9 µg/mL |
| CCCCCCN1C(=O)[C@H](CCCCN)N(Cc2ccc(-c3ccc(-c4ccc(CN5C(=O)N(CCCCCC)C(=O)[C@@H]5CCCCN)cc4)cc3)cc2)C1=O | 7.81 µg/mL (≈ 10.2 µM) | 250 µg/mL (≈ 327 µM) | 250 µg/mL (≈ 327 µM) | 15.6 µg/mL (≈ 20.4 µM) | 3.91 µg/mL (≈ 5.11 µM) | 62.5 µg/mL (≈ 81.7 µM) | 62.5 µg/mL (≈ 81.7 µM) | 125 µg/mL (≈ 163 µM) |  |
| CCCCCCCCCCCCN1C(=O)[C@H](CCCCN)N(Cc2ccc(-c3ccc(CN4C(=O)N(CCCCCCCCCCCC)C(=O)[C@@H]4CCCCN)cc3)cc2)C1=O | 250 µg/mL (≈ 292 µM) |  |  |  |  |  | 250 µg/mL (≈ 292 µM) |  |  |
